T cruzi HTS: inhibitors of intracellular Trypanosoma cruzi; intracellular Trypanosoma cruzi in host cells, plate reader; 22,000 tested, 4.9% active; activity score (inhibition), % at 5.01 µM; in the data active = activity score above about 55%; inconclusive = no clear call, values can overlap the other calls;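 also: parasites and compound incubated about four days before reading; 0% = median of neutral control wells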
INS-1E rescue: INS-1E beta cell protection from cytokine death; INS-1E cytokine-induced death, ATP luminescence, 48 h; normalised: neutral wells 0, positive control 100; protection from cytokine-induced ATP loss, % at 10 µM; 20,000 tested, 0.1% active; AID 488910;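 active = mean replicate protection from cytokine-induced ATP loss at least 50% and at least 75% of replicates each reaching 50%; inconclusive = meets only one of the two criteria, mean or replicate share; inactive = fails both the mean and replicate share criteria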
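Assay system: INS-1E rat cells / Quantity: 8000 cells per well / Medium: RPMI without phenol red, 5% FBS / Probe or stimulus: three-cytokine cocktail (IFN-γ, TNF-α, IL-1β) / Dosing: one compound concentration, pin transfer / Timing: 48 h co-treatment, 10 min post-lysis read / Technique: CellTiter-Glo luminescence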
A1 apoptosis 2: compounds inhibiting A1, read as caspase activation. MEF A1-2A-BIM cells, caspase-Glo luminescence, 3 h; percent of clofoctol response, DMSO zero. caspase activation, % (no concentration beside the values). 24,000 tested, under 10 active; in the data active = caspase activation above about 5.9%; inconclusive = no clear call, values can overlap the other calls; inactive = below about 2.2%
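Material: A1-2A-BIM-expressing MEF cells. Buffer or medium: RPMI-1640 plus 10% FBS. Incubation: cells settled overnight, compound exposure 3 h at 37 °C, 5% CO2. Signal: Caspase-Glo 3/7 luminescence, 1 h at room temperature.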
* marks the source's active call; other numbers are inactive results; ? = inconclusive; . = not tested or not shown. The full list was thinned out, with hits kept by preference.

SMILES	T cruzi HTS	INS-1E rescue	A1 apoptosis 2
O=C(CCCCCCC(=O)NN=C1CCCC1)NO	.	.	0
C[C@@H]1CN([C@@H](C)CO)C(=O)c2cccc(NC(=O)c3ccncc3)c2O[C@@H]1CN(C)Cc1ccc(C(=O)O)cc1	-14	5	0
C[C@@H]1CN([C@@H](C)CO)C(=O)c2cc(NS(C)(=O)=O)ccc2O[C@@H](C)CCCCO[C@H]1CN(C)S(=O)(=O)c1ccc(F)cc1	.	.	0
C[C@@H]1CN([C@@H](C)CO)C(=O)Cc2cc(N(C)C)ccc2O[C@@H]1CN(C)C(=O)Nc1ccc(F)cc1	-3	-5	.
COc1ccc(NC(=O)N(C)C[C@@H]2Oc3ncc(C#Cc4ccc(C(F)(F)F)cc4)cc3C(=O)N([C@H](C)CO)C[C@@H]2C)cc1	83*	.	0
C[C@@H]1CCCCO[C@H](CN(C)C(=O)C2CCCCC2)[C@H](C)CN([C@@H](C)CO)C(=O)c2cc(NC(=O)C3CCCCC3)ccc2O1	.	.	-2
C[C@H](CO)N1C[C@H](C)[C@H](CN(C)Cc2ccc(Cl)c(Cl)c2)Oc2c(NC(=O)c3nc4ccccc4s3)cccc2C1=O	60*	-41	-1
COc1ccc(O)c(/C=N/NC(=O)CCCCCC(=O)Nc2ccccc2O)c1	4	8	.
C=CCOC(=O)[C@]12O[C@@]3(COC[C@H](c4ccccc4)N3C1=O)[C@H]1C(=O)N(c3ccccc3)C(=O)[C@H]12	.	.	-1
C[C@@H]1CN([C@H](C)CO)C(=O)c2cccc(NC(=O)c3nc4ccccc4s3)c2O[C@@H]1CN(C)C(=O)Nc1ccc(C(F)(F)F)cc1	-26	-67	.
C[C@@H]1CN([C@@H](C)CO)C(=O)c2cc(NC(=O)Nc3ccc(C(F)(F)F)cc3)ccc2O[C@H]1CN(C)C(=O)Nc1ccc(C(F)(F)F)cc1	74*	-106	-1
C[C@@H]1CN([C@@H](C)CO)C(=O)c2cccc(NC(=O)Nc3ccc4c(c3)OCO4)c2O[C@@H]1CN(C)Cc1ccc(Oc2ccccc2)cc1	73*	-31	.
C[C@@H]1CCCCO[C@H](CN(C)S(=O)(=O)c2ccc(F)cc2)[C@@H](C)CN([C@H](C)CO)C(=O)c2cc(NC(=O)Nc3ccc(C(F)(F)F)cc3)ccc2O1	64*	-36	0
C[C@H](CO)N1C[C@H](C)[C@H](CN(C)S(=O)(=O)c2ccc(F)cc2)Oc2ncc(C#Cc3cccc(F)c3)cc2C1=O	65*	.	0
C[C@@H]1CCCCO[C@@H](CN(C)Cc2ccccc2)[C@H](C)CN([C@@H](C)CO)C(=O)c2cc(NC(=O)Nc3ccc(F)cc3)ccc2O1	.	.	-1
Cc1ccc(S(=O)(=O)Nc2ccc3c(c2)C(=O)N([C@@H](C)CO)C[C@H](C)[C@@H](CN(C)C(=O)CCCN(C)C)OCCCC[C@H](C)O3)cc1	.	.	0
C[C@@H]1CN([C@H](C)CO)C(=O)c2cccc(NC(=O)c3cnccn3)c2O[C@H]1CN(C)Cc1ccc(Cl)c(Cl)c1	28	-11	.
C[C@@H]1CN([C@H](C)CO)C(=O)c2cccc(NC(=O)C3CCCCC3)c2O[C@@H]1CN(C)Cc1ccc(Oc2ccccc2)cc1	27	-34	-1
O=C(CCCCC(=O)N/N=C/c1ccc(C(=O)O)cc1)NO	-12	9	-2
CC(C)NC(=O)Nc1ccc2c(c1)C(=O)N([C@@H](C)CO)C[C@@H](C)[C@@H](CN(C)Cc1ccc(C(=O)O)cc1)OCCCC[C@@H](C)O2	.	.	-1
C[C@H](CO)N1C[C@H](C)[C@H](CN(C)S(=O)(=O)c2ccccc2)OCc2cnnn2CCCC1=O	-11	.	.
C[C@@H]1CN([C@@H](C)CO)C(=O)c2cc(NS(=O)(=O)c3ccc(F)cc3)ccc2O[C@@H](C)CCCCO[C@@H]1CN(C)C(=O)CCCN(C)C	.	.	-1
Cc1noc(C)c1NC(=O)N(C)C[C@H]1Oc2ccc(NC(=O)NC3CCCCC3)cc2C(=O)N([C@@H](C)CO)C[C@H]1C	-11	11	-1
C[C@H]1CN([C@@H](C)CO)C(=O)Cc2cc(NC(=O)Nc3cccc4ccccc34)ccc2O[C@@H]1CN(C)Cc1ccc2c(c1)OCO2	64*	-22	0
COc1ccc(S(=O)(=O)N(C)C[C@@H]2Oc3ccc(NC(=O)Cn4cnnn4)cc3CC(=O)N([C@H](C)CO)C[C@H]2C)cc1	-10	1	-1
C[C@H](CO)N1C[C@H](C)[C@@H](CN(C)C(=O)Nc2ccc(C(F)(F)F)cc2)Oc2c(NC(=O)c3nc4ccccc4s3)cccc2C1=O	58*	-11	-1
COc1ccc(NC(=O)Nc2ccc3c(c2)CC(=O)N([C@@H](C)CO)C[C@H](C)[C@H](CN(C)Cc2ccc(-c4ccccc4)cc2)O3)cc1	71*	-65	-1
C[C@@H]1CCCCO[C@@H](CN(C)C(=O)Nc2ccc(C(F)(F)F)cc2)[C@@H](C)CN([C@H](C)CO)C(=O)c2cc(NC(=O)Nc3ccc(F)cc3)ccc2O1	71*	-14	-1
C[C@@H]1CN([C@@H](C)CO)C(=O)c2cccc(NC(=O)c3cnccn3)c2O[C@H]1CN(C)S(=O)(=O)c1ccc(F)cc1	0	-2	0
Cc1noc(C)c1S(=O)(=O)Nc1ccc2c(c1)C(=O)N([C@@H](C)CO)C[C@@H](C)[C@H](CN(C)C(=O)Nc1ccc(C(F)(F)F)cc1)OCCCC[C@H](C)O2	.	.	0

Screening results from PubChem BioAssay.
